From the RNAGym collection of RNA variant scans (doi:10.1002/anie.201605470) come the findings set out here.

B1: Osa-1-4 twister ribozyme (parent)
chain: CCGCCUAACACUGCCAAUGCCGGUCCCAAGCCCGGAUAAAAGUGGAGGGGGCGG

The variants in the data set derive from B1. In words: self-cleavage, relative activity (ratio to wild type); higher = more cleavage; co-transcriptional. In a few lines: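 Relative activity is the fraction cleaved divided by that of the wild-type ribozyme. The library came from a DNA template for a 54-nucleotide Oryza sativa twister ribozyme, doped at the 48 positions downstream of the cleavage site with 97 % wild-type base and 1 % of each other base. After 2 h of in vitro transcription at 37 °C with co-transcriptional self-cleavage, the RNA was reverse-transcribed with a template-switching oligonucleotide, amplified by PCR and deep-sequenced, and reads with or without upstream sequence gave the cleavage status.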
With CCGCCUAACAAUGCCAAUGCCGGUCCCAAGCCCGGAUAAAAGUCGAGGGGGCGG [C11A G44C], the self-cleavage came out at 0.45. The figure for CCGCCUAACAAUGCCAAUGCCGGUCCCAAGCCCGGAUAAAAGUAGAGGGGGCGG [C11A G44A] is 0.19; for CCGCCUAACAAUGCCAAUGCCGGUCCCAAGCCCGGAUAAAAGUGGAGAGGGCGG [C11A G48A] it is 0.05; for CCGCCUAACAAUGCCAAUGCCGGUCCCAAGCCCGGAUAAAAGUGGAGCGGGCGG [C11A G48C] it is 0.05. In the case of CCGCCUAACAAUGCCAAUGCCGGUCCCAAGCCCGGAUAAAAGUGGAGUGGGCGG [C11A G48U], the self-cleavage was determined as 0.05.

CCGCCUAACAAUGCCAAUGCCGGUCCCAAGCCAGGAUAAAAGUGGAGGGGGCGG [C11A C33A]: the self-cleavage turned out to be 0.06. The figure for CCGCCUAACAAUGCCAAUGCCGGUCCCAAGCCUGGAUAAAAGUGGAGGGGGCGG [C11A C33U] is 0.2; for CCGCCUAACAAUGCCAAUGCCGGUCCCAAGCCGGGAUAAAAGUGGAGGGGGCGG [C11A C33G] it is 0.04; for CCGCCUAACAAUGCCAAUGCCGGUCCCAAGCCCGGAUAAAAGUGAAGGGGGCGG [C11A G45A] it is 0.06. The figure for CCGCCUAACAAUGCCAAUGCCGGUCCCAAGCCCGGAUAAAAGUGCAGGGGGCGG [C11A G45C] is 0.04. Under CCGCCUAACAAUGCCAAUGCCGGUCCCAAGCCCGGAUAAAAGUGUAGGGGGCGG [C11A G45U] stands 0.06; under CCGCCUAACAAUGCCAAUGCCGGUCCCAAGCCCGGAUAAAAGUGGAGGGCGCGG [C11A G50C], 0.57. CCGCCUAACAAUGCCAAUGCCGGUCCCAAGCCCGGAUAAAAGUGGAGGGUGCGG [C11A G50U]: the self-cleavage was found to be 0.77.

On to CCGCCUAACAAUGCCAAUGCCGGUCCCAAGCCCGGAUAAAAGUGGAGGGAGCGG [C11A G50A], for which the self-cleavage was 0.3. The figure for CCGCCUAACAAUCCCAAUGCCGGUCCCAAGCCCGGAUAAAAGUGGAGGGGGCGG [C11A G13C] is 0.03. Under CCGCCUAACAAUUCCAAUGCCGGUCCCAAGCCCGGAUAAAAGUGGAGGGGGCGG [C11A G13U] stands 0.04; under CCGCCUAACAAUACCAAUGCCGGUCCCAAGCCCGGAUAAAAGUGGAGGGGGCGG [C11A G13A], 0.03; under CCGCCUAACAGUGCCAAUGCAGGUCCCAAGCCCGGAUAAAAGUGGAGGGGGCGG [C11G C21A], 0.06.

For CCGCCUAACAGUGCCAAUGCGGGUCCCAAGCCCGGAUAAAAGUGGAGGGGGCGG [C11G C21G], the self-cleavage was 0.04.

As for CCGCCUAACAAUGCCAAUGCCGGUCCCAAGCCCGGAUAAAAGUGGAGGAGGCGG [C11A G49A], the self-cleavage was found to be 0.06. On to CCGCCUAACAAUGCCAAUGCCGGUCCCAAGCCCGGAUAAAAGUGGAGGUGGCGG [C11A G49U], for which the self-cleavage was 0.07.

With CCGCCUAACAAUGCCAAUGCCGGUCCCAAGCCCGGAUAAAAGUGGAGGCGGCGG [C11A G49C], the self-cleavage amounted to 0.06. As to CCGCCUAACAGUGACAAUGCCGGUCCCAAGCCCGGAUAAAAGUGGAGGGGGCGG [C11G C14A], the self-cleavage is 0.05.

With CCGCCUAACAGUGUCAAUGCCGGUCCCAAGCCCGGAUAAAAGUGGAGGGGGCGG [C11G C14U], the self-cleavage was 0.13. With CCGCCUAACAGUGGCAAUGCCGGUCCCAAGCCCGGAUAAAAGUGGAGGGGGCGG [C11G C14G], the self-cleavage worked out at 0.06. Under CCGCCUAACAAUGCCAAUGCCGGUCCCAAGCCCGGAUAAAAGUGGAGGGGCCGG [C11A G51C] stands 0.04.

CCGCCUAACAAUGCCAAUGCCGGUCCCAAGCCCGGAUAAAAGUGGAGGGGUCGG [C11A G51U]: the self-cleavage worked out at 0.06. Regarding CCGCCUAACAAUGCCAAUGCCGGUCCCAAGCCCGGAUAAAAGUGGAGGGGACGG [C11A G51A], the self-cleavage amounted to 0.17. Under CCGCCUAACAAUGCCAAUGCCGGUCCCAAGCGCGGAUAAAAGUGGAGGGGGCGG [C11A C32G] stands 0.07; under CCGCCUAACAAUGCCAAUGCCGGUCCCAAGCACGGAUAAAAGUGGAGGGGGCGG [C11A C32A], 0.06. Consider CCGCCUAACAAUGCCAAUGCCGGUCCCAAGCUCGGAUAAAAGUGGAGGGGGCGG [C11A C32U], for which the self-cleavage came out at 0.06. Turning to CCGCCUAACAAUGCCAAUGCCGGUCCCAAGCCCGGAGAAAAGUGGAGGGGGCGG [C11A U37G], the self-cleavage was 0.81.

For CCGCCUAACAAUGCCAAUGCCGGUCCCAAGCCCGGACAAAAGUGGAGGGGGCGG [C11A U37C], the self-cleavage was 0.88. Under CCGCCUAACAAUGCCAAUGCCGGUCCCAAGCCCGGAAAAAAGUGGAGGGGGCGG [C11A U37A] stands 0.48. As to CCGCCUAACAAUGCCAAUGCCGGUCCCAAGCCCGGAUAAAAGUGGAGGGGGUGG [C11A C52U], the self-cleavage stood at 0.9. The figure for CCGCCUAACAAUGCCAAUGCCGGUCCCAAGCCCGGAUAAAAGUGGAGGGGGGGG [C11A C52G] is 0.74; for CCGCCUAACAAUGCCAAUGCCGGUCCCAAGCCCGGAUAAAAGUGGAGGGGGAGG [C11A C52A] it is 0.63. Under CCGCCUAACAAUGCCAAAGCCGGUCCCAAGCCCGGAUAAAAGUGGAGGGGGCGG [C11A U18A] stands 0.67; under CCGCCUAACAAUGCCAACGCCGGUCCCAAGCCCGGAUAAAAGUGGAGGGGGCGG [C11A U18C], 0.43; under CCGCCUAACAAUGCCAAGGCCGGUCCCAAGCCCGGAUAAAAGUGGAGGGGGCGG [C11A U18G], 0.64. Regarding CCGCCUAACAAUGCCAAUGCCGGUCCCAAUCCCGGAUAAAAGUGGAGGGGGCGG [C11A G30U], the self-cleavage came to 0.03. Under CCGCCUAACAAUGCCAAUGCCGGUCCCAACCCCGGAUAAAAGUGGAGGGGGCGG [C11A G30C] stands 0.03; under CCGCCUAACAAUGCCAAUGCCGGUCCCAAACCCGGAUAAAAGUGGAGGGGGCGG [C11A G30A], 0.03. The figure for CCGCCUAACAGUGCCAAUGACGGUCCCAAGCCCGGAUAAAAGUGGAGGGGGCGG [C11G C20A] is 0.4; for CCGCCUAACAGUGCCAAUGGCGGUCCCAAGCCCGGAUAAAAGUGGAGGGGGCGG [C11G C20G] it is 0.04; for CCGCCUAACAGUGCCAAUGUCGGUCCCAAGCCCGGAUAAAAGUGGAGGGGGCGG [C11G C20U] it is 0.5. Under CCGCCUAACAAUGCCAAUGCCGGUCCCAAGCCCGGAUAAAAGUGGAGGGGGCGU [C11A G54U] stands 0.71; under CCGCCUAACAAUGCCAAUGCCGGUCCCAAGCCCGGAUAAAAGUGGAGGGGGCGC [C11A G54C], 0.66; under CCGCCUAACAAUGCCAAUGCCGGUCCCAAGCCCGGAUAAAAGUGGAGGGGGCGA [C11A G54A], 0.62.
